# From ChEMBL document CHEMBL5113379, “4-Oxooctahydroquinoline-1(2H)-carboxamides as hepatitis B virus (HBV) capsid core protein assembly modulators” (Bioorg Med Chem Lett, 2022)
# The source made the active and inactive calls. No cut-off for these calls is given here.
# What was measured:
# [1] = Cytotoxicity against mouse […] measured by MTT assay; assay type: toxicity, cell-based, AML12HBV10; details: aml12hbv10
# Method in brief: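 Cytotoxicity was measured by MTT assay in the stable HBV line AML12HBV10, derived from immortalized mouse hepatocytes (AML12), and CC50 was determined.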
# Hepatitis B virus = test: Antiviral activity against HBV infected in mouse AML12HBV10 cells assessed as reduction in viral replication incubated for 48 hrs and measured by [alpha-32P]UTP-labeled radio-probe based dot blot hybridization assay; assay type: functional, organism-based
# Method in brief: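 The test used the stable HBV line AML12HBV10, derived from immortalized mouse hepatocytes (AML12). HBV replication was measured by dot blot hybridization and EC50 was determined.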
# HepDES19 [2] = test: Antiviral activity against HBV infected in human HepDES19 cells assessed as reduction of capsid associated HBV DNA 1 uM measured by agarose gel electrophoresis-based particle gel assay; assay type: functional, cell-based
# Method in brief: (§1)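 HepDES19 cells were kept with tetracycline to block pgRNA transcription (negative control) or without it to induce pgRNA transcription and HBV DNA replication. Compounds (1, 2 or 5 μM) or DMSO were added starting 24 h after tet removal and kept for 6 days.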
# [3] = Metabolic stability in human liver microsomes assessed as half-life; assay type: ADME, Microsome; details: microsomes
# [4] = Metabolic stability in mouse liver microsomes assessed as half-life; assay type: ADME, Microsome; details: microsomes
# HepDES19 [5] = test: Antiviral activity against HBV infected in human HepDES19 cells assessed reduction of amounts of encapsidated pgRNA 5 uM […] by northern blot hybridization assay; assay type: functional, cell-based
# Method in brief: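 In tet-inducible HepDES19 cells, pgRNA transcription was induced by tetracycline removal; tet-maintained cells were the negative control. Treatment with DMSO or compound at 2 or 5 μM began 24 h after tet removal and lasted 6 days. Encapsidated pgRNA was detected by Northern blot hybridization, with ribosomal RNA as loading control.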
# HepDES19 [6] = test: Antiviral activity against HBV infected in human HepDES19 cells assessed as reduction of capsid associated HBV DNA 5 uM measured by agarose gel electrophoresis-based particle gel assay; assay type: functional, cell-based; method in brief: as §1
# [7] = Observed volume of distribution at steady state in mouse at 3 mg/kg, iv; assay type: ADME, organism-based; details: in vivo, read-out: Vdss
# [8] = Plasma protein binding in mouse; assay type: ADME, cell-free
# [9] = Half-life in mouse at 10 mg/kg, po; assay type: ADME, organism-based; details: in vivo
# [10] = Solubility of the compound at pH 4; assay type: physicochemical; details: buffer
# [11] = Oral bioavailability in mouse at 10 mg/kg; assay type: ADME, organism-based; details: in vivo
# [12] = Solubility of the compound at pH 7; assay type: physicochemical; details: buffer
# [13] = Plasma protein binding in human; assay type: ADME, cell-free
# [14] = AUClast in mouse at 10 mg/kg, po; assay type: ADME, organism-based; design: time 0 - last, dose 10 mg/kg, route po; details: in vivo
# [15] = Cmax in mouse at 10 mg/kg, po; assay type: ADME, organism-based; design: dose 10 mg/kg, route po; details: in vivo
# [16] = AUClast in mouse at 3 mg/kg, iv; assay type: ADME, organism-based; design: time 0 - last, dose 3 mg/kg, route iv; details: in vivo
# [17] = Half-life in mouse at 3 mg/kg, iv; assay type: ADME, organism-based; details: in vivo
# [18] = Hepatitis B virus, AML12HBV10, 48 h
Compound,CC50 [1],EC50 (Hepatitis B virus; [18]),further results
O=C(Nc1ccc(F)c(Cl)c1)N1CCOc2cccnc21,26.3 µM,> 10 µM,–
C=C1[C@H](CO)[C@@H](O)C[C@@H]1n1cnc2c(=O)[nH]c(N)nc21,–,–,Activity (HepDES19 [2]): Active
N#Cc1cc(NC(=O)N2CCC(=O)[C@H]3CCCC[C@H]32)ccc1F,> 20 µM,0.85 µM,–
O=C(Nc1ccc(F)c(Cl)c1)c1cccc2c1OC(F)(F)O2,> 100 µM,0.11 µM,t1/2 [3]: 16.4 min; t1/2 [4]: 11 min
O=C(Nc1ccc(F)c(Cl)c1)c1cccc2nccnc12,> 12.5 µM,2.39 µM,–
O=C1CCCN(C(=O)Nc2ccc(F)c(Cl)c2)c2ccccc21,> 100 µM,> 10 µM,–
O=C(Nc1ccc(C(F)(F)F)c(Cl)c1)c1cccc2c1OCCO2,> 50 µM,1.59 µM,t1/2 [3]: 44.4 min; t1/2 [4]: 6.9 min
O=C(CC1COCCO1)Nc1ccc(F)c(Cl)c1 (stereo unspecified),> 100 µM,5.02 µM,–
O=C(Nc1ccc(F)c(Cl)c1)c1cccc2ccoc12,> 100 µM,0.73 µM,t1/2 [3]: 61.2 min; t1/2 [4]: 6 min
O=C1CC2CC1CN2C(=O)Nc1ccc(F)c(Cl)c1 (stereo unspecified),> 100 µM,> 10 µM,–
O=C(Nc1cc(Cl)nc(Cl)c1)c1cccc2c1OCCO2,> 33.3 µM,6.3 µM,–
O=C1CCN(C(=O)Nc2ccc(F)c(Cl)c2)C(Cc2ccccc2)C1 (stereo unspecified),> 20 µM,5.11 µM,–
O=C1CCC(C(=O)Nc2ccc(F)c(Cl)c2)c2ccccc21 (stereo unspecified),> 100 µM,1.67 µM,t1/2 [4]: 5.8 min
O=C(Nc1ccc(F)c(Cl)c1)N1CCS(=O)(=O)c2ccccc21,> 100 µM,> 10 µM,–
O=C(Nc1ccc(F)c(Cl)c1)c1cccc2c1OCCO2,> 50 µM,0.2 µM,t1/2 [3]: 1.7 min; t1/2 [4]: 6.6 min
O=C(Nc1ccc2c(c1)CCC2)c1cccc2c1OCCO2,> 50 µM,> 10 µM,–
O=C(Nc1ccc(F)c(Cl)c1)N1CCOc2ccccc21,> 100 µM,0.52 µM,t1/2 [3]: 14.7 min; t1/2 [4]: < 4 min
O=C1CCN(C(=O)Nc2ccc(F)c(Cl)c2)C2CCCCC12 (stereo in doubt; 61) [listing 1 of 2 here],–,–,Activity (HepDES19 [5]): Active; Activity (HepDES19 [6]): Active
O=C1CCN(C(=O)Nc2ccc(F)c(Cl)c2)C2CCCCC12 (stereo unspecified),–,–,EC50 (Hepatitis B virus; aml12hbv10): 1.81 µM; t1/2 [3]: 5 min; t1/2 [4]: 7.8 min
O=C1CC(c2ccccc2)N(C(=O)Nc2ccc(F)c(Cl)c2)c2ccccc21 (stereo unspecified),> 50 µM,2.89 µM,–
O=C1CCN(C(=O)Nc2ccc(F)c(Cl)c2)C2CCCCC12 (stereo in doubt; 61) [listing 2 of 2 here],–,–,Vd [7]: 0.8 L/kg; EC50 (Hepatitis B virus; aml12hbv10): 0.46 µM; t1/2 [3]: 71 min; PPB [8]: 94%; t1/2 [9]: 42 min; solubility [10]: 239 µM; F [11]: 69%; solubility [12]: 253 µM; PPB [13]: 90%; AUClast [14]: 4.516 µg·h/mL; Cmax [15]: 2.727 µg/mL; t1/2 [4]: 56 min; AUClast [16]: 1.952 µg·h/mL; t1/2 [17]: 36 min
C[C@@H](NS(=O)(=O)c1ccc(F)c(C(=O)Nc2ccc(F)c(F)c2)c1)C1CC1,–,–,Activity (HepDES19 [5]): Active
O=C(Nc1ccc(F)c(Cl)c1)c1cccc2cc[nH]c12,> 33.3 µM,4.48 µM,–
Cc1cc(NC(=O)N2CCC(=O)[C@H]3CCCC[C@H]32)ccc1F,> 20 µM,0.38 µM,–
O=C(NCc1ccc(F)cc1F)c1cccc2c1OCCO2,> 20 µM,4.62 µM,–
O=C(Nc1ccc(F)c(Cl)c1)c1cc(S(=O)(=O)N2CCC(O)CC2)cc2c1OCCO2,> 50 µM,5.57 µM,–
O=C1CCN(C(=O)Nc2cccc(Cl)c2)[C@@H]2CCCC[C@H]12,> 20 µM,0.22 µM,–
